Laboratory results as given in ChEMBL document CHEMBL4842315, “Discovery and mechanism of action studies of 4,6-diphenylpyrimidine-2-carbohydrazides as utrophin modulators for the treatment of Duchenne muscular dystrophy” (Eur J Med Chem, 2021).
Activity calls are given as the source filed them. The rule behind the calls is not given here.

Test system: not listed separately
Assay: Upregulation of utrophin gene expression in mouse myoblasts expressing LUmdx and firefly luciferase assessed as activation of utrophin promoter by cell-based reporter assay
Format: functional, tissue-based, Myoblast
Settings: Mus musculus, Myoblast; read-out: EC50
Procedure, shortened: (§1)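 Immortalised myoblasts derived from the LUmdx mouse carry a utrophin promoter–firefly luciferase reporter, and promoter activation is read as luciferase signal. During screening, hits were counterscreened for firefly luciferase assay interference.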

| Structure (SMILES) | EC50 |
| --- | --- |
| NNC(=O)c1nc(-c2ccccc2)cc(-c2ccc(CO)cc2)n1 | 1.9 µM |
| NNC(=O)c1nc(-c2ccccc2F)cc(-c2ccccc2F)n1 | 11 µM |
| NNC(=O)c1nc(-c2ccccc2)cc(-c2ccccc2)n1 | 20.5 µM |
| NNC(=O)c1nc(-c2ccccc2)cc(-c2ccc(O)cc2)n1 | 1.57 µM |
| COc1cccc(-c2cc(-c3cccc(OC)c3)nc(C(=O)NN)n2)c1 | 9.22 µM |
| NNC(=O)c1nc(-c2ccccc2)nc(-c2ccccc2)n1 | 8.98 µM |
| NNC(=O)c1nc(-c2cccc(F)c2)cc(-c2cccc(F)c2)n1 | > 10 µM |

Continued, values first:

| EC50 | Structure (SMILES) |
| --- | --- |
| 5.62 µM | CCCOc1ccc(-c2cc(-c3ccccc3)nc(C(=O)NN)n2)cc1 |
| 4.65 µM | COCc1ccc(-c2cc(-c3ccccc3)nc(C(=O)NN)n2)cc1 |
| 14.9 µM | C#CCOCCOc1ccc(-c2cc(-c3ccccc3)nc(C(=O)NN)n2)cc1 |
| 2.28 µM | COc1ccc(-c2cc(-c3ccccc3)nc(C(=O)NN)n2)cc1 |
| 12.8 µM | NNC(=O)c1nc(-c2ccc(F)cc2)cc(-c2ccc(F)cc2)n1 |
| 20 µM | C#CCOCCOc1ccc(-c2cc(-c3ccc(C4(C(F)(F)F)N=N4)cc3)nc(C(=O)NN)n2)cc1 |
| 7.22 µM | NNC(=O)c1nc(-c2ccccc2)cc(-c2ccc(C3(C(F)(F)F)N=N3)cc2)n1 |
| 2.71 µM | CCOc1ccc(-c2cc(-c3ccccc3)nc(C(=O)NN)n2)cc1 |
| 4.54 µM | CCCc1ccc(-c2cc(-c3ccccc3)nc(C(=O)NN)n2)cc1 |
| 12.7 µM | CC(=O)NCCOCCOc1ccc(-c2cc(-c3ccccc3)nc(C(=O)NN)n2)cc1 |
| 8.95 µM | COCCOc1ccc(-c2cc(-c3ccccc3)nc(C(=O)NN)n2)cc1 |
| > 10 µM | NNC(=O)c1nc(-c2ccc(C(F)(F)F)cc2)cc(-c2ccc(C(F)(F)F)cc2)n1 |
| 7.14 µM | COc1ccc(-c2cc(-c3ccc(OC)cc3)nc(C(=O)NN)n2)cc1 |

Same assay, conditions: myoblast

| Structure (SMILES) | EC50 |
| --- | --- |
| Cc1cc(C)nc(C(=O)NN)n1 | Not Active |
| COc1cc(-c2ccccc2)nc(C(=O)NN)n1 | Not Active |
| NNC(=O)c1nc(-c2ccccc2C(F)(F)F)cc(-c2ccccc2C(F)(F)F)n1 | Not Active |
| NNC(=O)c1cc(-c2ccccc2)cc(-c2ccccc2)n1 | Not Active |
| NNC(=O)c1nc(Oc2ccccc2)cc(-c2ccccc2)n1 | Not Active |
| NNC(=O)c1cc(-c2ccccc2)nc(-c2ccccc2)n1 | Not Active |
| NC(=O)c1nc(-c2ccccc2)cc(-c2ccccc2)n1 | Not Active |
| O=C(O)c1nc(-c2ccccc2)cc(-c2ccccc2)n1 | Not Active |
| NNC(=O)c1cnc(-c2ccccc2)cc1-c1ccccc1 | Not Active |
| NNC(=O)Cc1nc(-c2ccccc2)cc(-c2ccccc2)n1 | Not Active |
| COc1ccccc1-c1cc(-c2ccccc2OC)nc(C(=O)NN)n1 | Not Active |
| NNC(=O)c1ncccn1 | Not Active |
| NNC(=O)c1nc(-c2cccc(C(F)(F)F)c2)cc(-c2cccc(C(F)(F)F)c2)n1 | Not Active |
| NNc1nc(-c2ccccc2)cc(-c2ccccc2)n1 | Not Active |
| N/N=C/c1nc(-c2ccccc2)cc(-c2ccccc2)n1 | Not Active |
| NNC(=O)c1nc(-c2ccccc2)cc(C2CCCCC2)n1 | Not Active |
| COC(=O)c1nc(-c2ccccc2)cc(-c2ccccc2)n1 | Not Active |
| O=C(NO)c1nc(-c2ccccc2)cc(-c2ccccc2)n1 | Not Active |

Further lines, results first:

| EC50 | Structure (SMILES) |
| --- | --- |
| Not Active | Cc1c(-c2ccccc2)nc(C(=O)NN)nc1-c1ccccc1 |
| Not Active | C#CCOCCOc1ccc(-c2nc(C(=O)NN)nc(-c3ccc(C4(C(F)(F)F)N=N4)cc3)c2C)cc1 |
| Not Active | CCCCOc1ccc(-c2cc(-c3ccccc3)nc(C(=O)NN)n2)cc1 |
| Not Active | NNC(=O)c1nc(-c2ccccc2)cc(-c2ccc(Oc3ccccc3)cc2)n1 |
| Not Active | NNC(=O)c1nc(-c2ccccc2)cc(-c2ccc(OCCOCc3ccccc3)cc2)n1 |

Test system: not listed separately
Assay: Upregulation of utrophin gene expression in DMD disease mouse model myoblasts expressing H2K-mdx utrnA-firefly luciferase assessed as fold increase in utrophin mRNA at 3 uM by qRT-PCR analysis relative to control
Format: functional, Myoblast
Settings: not given

| Structure (SMILES) | fold change (FC) |
| --- | --- |
| CCS(=O)(=O)c1ccc2oc(-c3ccc4ccccc4c3)nc2c1 [EZUTROMID] | 1.7 |

Test system: Myoblast
Assay: Upregulation of AhR gene expression in DMD disease mouse model myoblasts expressing H2K-mdx utrnA-firefly luciferase assessed as fold increase in AhR mRNA at 30 uM by qRT-PCR analysis relative to control
Settings: not given

| fold change (FC) | Structure (SMILES) |
| --- | --- |
| inactive | CCS(=O)(=O)c1ccc2oc(-c3ccc4ccccc4c3)nc2c1 [EZUTROMID] |

Test system: not listed separately
Assay: Upregulation of utrophin gene expression in mouse myoblasts expressing LUmdx and firefly luciferase assessed as activation of utrophin promoter at 0.1 to 50 uM by cell-based reporter assay relative to control
Format: functional, Myoblast
Settings: dose 0.1-50 µM
Procedure, shortened: as §1

| Structure (SMILES) | fold change (FC) |
| --- | --- |
| NNC(=O)c1nc(-c2ccccc2)cc(-c2ccccc2)n1 | 2 |

Test system: not listed separately
Assay: Upregulation of utrophin gene expression in DMD disease mouse model myoblasts expressing H2K-mdx utrnA-firefly luciferase assessed as fold increase in utrophin mRNA at 30 uM by qRT-PCR analysis relative to control
Format: functional, Myoblast
Settings: not given

| Structure (SMILES) | fold change (FC) |
| --- | --- |
| NNC(=O)c1nc(-c2ccccc2)cc(-c2ccccc2)n1 | 1.6 |

Test system: Myoblast
Assay: Upregulation of utrophin gene expression in DMD disease mouse model myoblasts expressing H2K-mdx utrnA-firefly luciferase assessed as activation of utrophin promoter by cell-based reporter assay
Format: functional, tissue-based
Settings: not given

| Structure (SMILES) | Activity |
| --- | --- |
| NNC(=O)c1nc(-c2ccccc2)cc(-c2ccccc2)n1 | inactive |

Test system: not listed separately
Assay: Apparent permeability of the compound across apical to basolateral side in human Caco-2 cells
Format: ADME, cell-based
Settings: read-out: permeability

| Papp A→B | Structure (SMILES) |
| --- | --- |
| 30.7 ×10⁻⁶ cm/s | NNC(=O)c1nc(-c2ccccc2)cc(-c2ccccc2)n1 |
